Legend:
[1] = target: T1, Prostaglandin E2 receptor EP1 subtype (Homo sapiens, UniProt P34995); experiment: Binding affinity to EP1 receptor
T1 sequence (P34995 whole entry): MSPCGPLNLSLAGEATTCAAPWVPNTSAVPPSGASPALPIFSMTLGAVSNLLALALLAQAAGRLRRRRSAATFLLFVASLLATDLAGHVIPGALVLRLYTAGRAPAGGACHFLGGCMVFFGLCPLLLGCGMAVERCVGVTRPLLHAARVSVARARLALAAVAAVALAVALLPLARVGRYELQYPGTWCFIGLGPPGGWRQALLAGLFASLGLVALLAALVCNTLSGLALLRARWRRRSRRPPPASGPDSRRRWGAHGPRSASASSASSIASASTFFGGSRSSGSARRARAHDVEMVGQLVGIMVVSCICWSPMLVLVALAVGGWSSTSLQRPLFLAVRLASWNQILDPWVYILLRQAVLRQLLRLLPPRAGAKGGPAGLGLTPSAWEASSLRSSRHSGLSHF

[2] = target: Prostaglandin E2 receptor EP2 subtype (Homo sapiens, UniProt P43116); experiment: Binding affinity to EP2 receptor
[3] = target: T2, Prostaglandin E2 receptor EP3 subtype (Homo sapiens, UniProt P43115); experiment: Binding affinity to EP3 receptor
T2 sequence (P43115 whole entry): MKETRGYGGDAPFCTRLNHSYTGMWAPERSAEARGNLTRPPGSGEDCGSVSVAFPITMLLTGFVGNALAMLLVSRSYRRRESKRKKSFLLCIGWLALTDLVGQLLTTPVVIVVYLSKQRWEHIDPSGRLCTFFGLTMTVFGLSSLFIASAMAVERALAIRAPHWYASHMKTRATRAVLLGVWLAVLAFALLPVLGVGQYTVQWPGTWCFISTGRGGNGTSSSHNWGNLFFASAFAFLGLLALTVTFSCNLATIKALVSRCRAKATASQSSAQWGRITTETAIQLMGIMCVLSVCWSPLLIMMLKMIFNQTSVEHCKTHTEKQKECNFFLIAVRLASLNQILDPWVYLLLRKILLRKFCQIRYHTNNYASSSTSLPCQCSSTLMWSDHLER

[4] = target: Prostaglandin E2 receptor EP4 subtype (Homo sapiens, UniProt P35408); experiment: Binding affinity to EP4 receptor
[5] = target: T3, Prostaglandin E2 receptor EP3 subtype (Homo sapiens) (UniProt P43115); experiment: Antagonistic activity at EP3 receptor assessed as inhibition of cAMP production in HEK EBNA cells; assay type: functional, cell-based; details: HEK293-EBNA, filed as antagonist
T3 sequence (whole entry): T2 sequence (P43115 whole entry)

[6] = Stability in rat hepatocytes after 3 hrs; assay type: ADME, cell-based, Hepatocyte; details: read-out: Stability
Summary of the method: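 Incubation with rat hepatocytes for 3 h; percentage of parent compound recovered intact.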

[7] = Bioavailability in Sprague-Dawley rat at 10 mg/kg, po and 5 mg/kg, iv; assay type: ADME, organism-based; details: in vivo
[8] = Clearance in Sprague-Dawley rat at 10 mg/kg, po and 5 mg/kg, iv; assay type: ADME, organism-based; details: in vivo
[9] = Half life in Sprague-Dawley rat at 10 mg/kg, po and 5 mg/kg, iv; assay type: ADME, organism-based; details: in vivo
[10] = Cmax in Sprague-Dawley rat at 10 mg/kg, po and 5 mg/kg, iv after 30 mins; assay type: ADME, organism-based; details: in vivo
Rattus norvegicus [11] = experiment: Antiinflammatory activity against carrageenan-induced paw edema in po dosed rat; assay type: functional
Rattus norvegicus [12] = experiment: Effect on carrageenan-induced paw hyperalgesia in po dosed rat; assay type: functional
Rattus norvegicus [13] = experiment: Concentration in carrageenan-induced hyperalgesic rat at 10 mg/kg, po, 1 hr postdose; assay type: functional
Summary of the method: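 Young 100 g rats from the hyperalgesia model given 10 mg/kg po in 0.5% methocel as sodium salts; plasma concentration measured 1 h post-dosing, at the time hyperalgesia was assessed.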

Prostacyclin receptor = Prostacyclin receptor (Homo sapiens, UniProt P43119); experiment: Binding affinity to IP receptor
Thromboxane A2 receptor = target: T4, Thromboxane A2 receptor (Homo sapiens, UniProt P21731); experiment: Binding affinity to TP receptor
T4 sequence (P21731 whole entry): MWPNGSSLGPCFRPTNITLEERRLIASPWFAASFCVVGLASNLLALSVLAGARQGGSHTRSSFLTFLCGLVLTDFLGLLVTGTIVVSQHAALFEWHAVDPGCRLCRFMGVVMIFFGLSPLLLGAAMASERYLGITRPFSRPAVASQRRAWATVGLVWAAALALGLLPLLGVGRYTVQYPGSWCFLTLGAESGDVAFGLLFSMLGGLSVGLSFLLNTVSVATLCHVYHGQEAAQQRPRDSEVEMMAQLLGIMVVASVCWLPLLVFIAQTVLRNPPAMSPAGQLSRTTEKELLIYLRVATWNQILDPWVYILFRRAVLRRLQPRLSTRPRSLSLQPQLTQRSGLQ

[14] = target: Prostaglandin F2-alpha receptor (Homo sapiens, UniProt P43088); experiment: Binding affinity to FP receptor
[15] = target: T5, Prostaglandin D2 receptor (Homo sapiens, UniProt Q13258); experiment: Binding affinity to DP receptor
T5 sequence (Q13258 whole entry): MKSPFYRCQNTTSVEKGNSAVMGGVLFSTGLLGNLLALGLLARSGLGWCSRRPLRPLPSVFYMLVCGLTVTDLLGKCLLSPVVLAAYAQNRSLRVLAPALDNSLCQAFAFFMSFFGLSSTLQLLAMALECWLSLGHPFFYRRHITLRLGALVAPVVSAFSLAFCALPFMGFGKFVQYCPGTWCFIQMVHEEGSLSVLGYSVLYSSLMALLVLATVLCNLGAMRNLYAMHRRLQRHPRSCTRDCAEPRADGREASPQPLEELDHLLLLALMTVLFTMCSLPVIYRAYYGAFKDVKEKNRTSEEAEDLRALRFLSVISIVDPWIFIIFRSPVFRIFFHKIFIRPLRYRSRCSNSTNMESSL

[16] = target: T2, Prostaglandin E2 receptor EP3 subtype; experiment: Binding affinity to EP3 receptor in presence of HSA
[17] = Metabolism in human hepatocytes; assay type: ADME, cell-based, Hepatocyte; details: read-out: Activity
[18] = Cmax in Sprague-Dawley rat at 10 mg/kg, po and 5 mg/kg, iv after 1 hr; assay type: ADME, organism-based; details: in vivo
Rattus norvegicus [19] = experiment: Concentration in carrageenan-induced hyperalgesic rat at 5 mg/kg, po, 1 hr postdose; assay type: functional

Sequence of Prostacyclin receptor (P43119 whole entry): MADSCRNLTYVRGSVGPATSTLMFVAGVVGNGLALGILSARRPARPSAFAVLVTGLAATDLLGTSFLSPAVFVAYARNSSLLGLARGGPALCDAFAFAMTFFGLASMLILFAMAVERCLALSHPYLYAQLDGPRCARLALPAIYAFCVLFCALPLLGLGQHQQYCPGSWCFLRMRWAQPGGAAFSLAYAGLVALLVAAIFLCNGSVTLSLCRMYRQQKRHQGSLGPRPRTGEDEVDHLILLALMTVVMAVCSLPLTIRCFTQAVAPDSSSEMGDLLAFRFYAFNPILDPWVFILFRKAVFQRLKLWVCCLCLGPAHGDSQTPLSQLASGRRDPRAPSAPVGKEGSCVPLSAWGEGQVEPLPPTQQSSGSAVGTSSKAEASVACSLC
Sequence of Prostaglandin E2 receptor EP4 subtype (P35408 whole entry): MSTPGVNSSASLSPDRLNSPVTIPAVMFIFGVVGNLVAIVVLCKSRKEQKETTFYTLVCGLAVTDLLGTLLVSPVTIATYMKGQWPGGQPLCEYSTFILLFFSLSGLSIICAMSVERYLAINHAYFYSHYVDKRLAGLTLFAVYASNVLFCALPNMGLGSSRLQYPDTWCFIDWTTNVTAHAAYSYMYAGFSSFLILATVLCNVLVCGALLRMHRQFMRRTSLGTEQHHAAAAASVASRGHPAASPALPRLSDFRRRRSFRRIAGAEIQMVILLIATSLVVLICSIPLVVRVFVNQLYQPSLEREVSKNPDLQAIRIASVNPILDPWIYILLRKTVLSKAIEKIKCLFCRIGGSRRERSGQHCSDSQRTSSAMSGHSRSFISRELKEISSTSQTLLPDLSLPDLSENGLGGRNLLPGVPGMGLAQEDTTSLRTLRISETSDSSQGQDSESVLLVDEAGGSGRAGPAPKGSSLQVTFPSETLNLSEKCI
Sequence of Prostaglandin E2 receptor EP2 subtype (P43116 whole entry): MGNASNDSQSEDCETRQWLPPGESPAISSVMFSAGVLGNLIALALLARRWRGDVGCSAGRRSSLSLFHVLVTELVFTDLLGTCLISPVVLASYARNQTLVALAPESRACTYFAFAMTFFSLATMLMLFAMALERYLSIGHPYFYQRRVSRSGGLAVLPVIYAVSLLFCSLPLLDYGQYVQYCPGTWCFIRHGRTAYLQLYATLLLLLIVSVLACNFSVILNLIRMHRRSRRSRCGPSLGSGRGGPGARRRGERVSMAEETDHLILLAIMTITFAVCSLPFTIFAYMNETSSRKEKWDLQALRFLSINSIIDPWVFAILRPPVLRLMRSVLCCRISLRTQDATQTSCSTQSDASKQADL
Sequence of Prostaglandin F2-alpha receptor (P43088 whole entry): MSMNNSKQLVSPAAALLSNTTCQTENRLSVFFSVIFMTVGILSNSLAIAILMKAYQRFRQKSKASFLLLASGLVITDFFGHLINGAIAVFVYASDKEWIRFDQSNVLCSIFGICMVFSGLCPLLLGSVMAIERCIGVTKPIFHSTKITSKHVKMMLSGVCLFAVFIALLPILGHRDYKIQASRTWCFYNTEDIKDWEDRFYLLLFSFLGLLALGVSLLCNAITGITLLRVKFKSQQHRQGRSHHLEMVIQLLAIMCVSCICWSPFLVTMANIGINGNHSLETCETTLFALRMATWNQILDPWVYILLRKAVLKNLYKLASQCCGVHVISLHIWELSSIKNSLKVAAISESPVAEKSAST

| Ki [1] | Ki [2] | Ki [3] | Ki [4] | Kb [5] | remaining at 3 h [6] | bioavailability [7] | clearance [8] | half-life [9] | Cmax [10] | Ki (Prostacyclin receptor) | Ki (Thromboxane A2 receptor) | Ki [14] | Ki [15] | Ki [16] | Compound | ED50 (Rattus norvegicus [11]) | ED50 (Rattus norvegicus [12]) | Activity (Rattus norvegicus [13]) | further results |
| --- | --- | --- | --- | --- | --- | --- | --- | --- | --- | --- | --- | --- | --- | --- | --- | --- | --- | --- | --- |
| 19000 nM | 860 nM (antagonist) | 9 nM (antagonist) | 2000 nM (antagonist) | 32 nM | 8% | 97% | 10 mL/min | 2 h | 22 µM | > 500 nM | > 500 nM | > 500 nM | > 500 nM | – | Cc1ccc(OCc2ccccc2)c(C/C=C/c2ccccc2/C=C/C(=O)O)c1 | 0.9 mg/kg | 20 mg/kg | 0.24 µM | – |
| 3200 nM (antagonist) | 8000 nM (antagonist) | 0.6 nM (antagonist) | 1100 nM (antagonist) | – | – | – | – | – | – | – | – | – | – | 2.4 nM (antagonist) | O=C(/C=C/c1ccccc1Cc1ccc2cc(OCc3ccccc3)ccc2c1)NS(=O)(=O)c1cccs1 | – | – | – | – |
| 6700 nM (antagonist) | 5400 nM (antagonist) | 3 nM (antagonist) | 620 nM (antagonist) | 5.8 nM | – | 74% | 16 mL/min | 2 h | 25 µM | > 500 nM | > 500 nM | > 500 nM | > 500 nM | – | Cc1ccc(OCc2c(Cl)cccc2Cl)c(/C=C/Cc2ccccc2/C=C/C(=O)O)c1 | 5.1 mg/kg | 5.8 mg/kg | 2.5 µM | – |
| > 100000 nM | > 100000 nM | 0.9 nM (antagonist) | 8000 nM (antagonist) | 0.7 nM | – | – | – | – | – | > 500 nM | > 500 nM | > 500 nM | > 500 nM | 0.7 nM (antagonist) | COc1ccc(Br)cc1S(=O)(=O)NC(=O)/C=C/c1ccccc1Cc1ccc2cc(OCc3ccccc3)ccc2c1 | – | > 30 mg/kg | 8 µM | – |
| 39000 nM | > 50000 nM | 0.6 nM (antagonist) | 890 nM (antagonist) | 0.6 nM | 30% | 72% | 1 mL/min | 4 h | – | > 500 nM | > 500 nM | > 500 nM | > 500 nM | 6.9 nM (antagonist) | COc1ccc(Br)cc1S(=O)(=O)NC(=O)/C=C/c1ccccc1Cc1ccc2ccccc2c1 | 3.3 mg/kg | 3.3 mg/kg | 32 µM | metabolised [17]: 36%; Cmax [18]: 50 µM |
| 19000 nM | 860 nM (antagonist) | 9 nM (antagonist) | 2000 nM (antagonist) | 32 nM | 8% | 97% | 10 mL/min | 2 h | 22 µM | > 500 nM | > 500 nM | > 500 nM | > 500 nM | – | Cc1ccc(OCc2ccccc2)c(/C=C/Cc2ccccc2/C=C/C(=O)O)c1 | 0.9 mg/kg | 20 mg/kg | 1.2 µM | – |
| 9600 nM (antagonist) | 8600 nM (antagonist) | – | 1300 nM (antagonist) | – | 43% | 144% | 12 mL/min | 3 h | 21 µM | > 500 nM | > 500 nM | > 500 nM | > 500 nM | – | O=C(/C=C/c1ccccc1Cc1ccc2ccccc2c1)NS(=O)(=O)c1cccs1 | 1.2 mg/kg | 6.2 mg/kg | 5 µM | metabolised [17]: 45% |
| > 100000 nM | > 40000 nM | 3.2 nM (antagonist) | > 15000 nM | – | – | 59% | 3.1 mL/min | 3 h | 28 µM | > 500 nM | > 500 nM | > 500 nM | 82 nM (antagonist) | 46 nM (antagonist) | O=C(O)/C=C/c1ccccc1Cc1ccc2cc(OCc3ccccc3)ccc2c1 | > 10 mg/kg | 4.6 mg/kg | – | Activity (Rattus norvegicus [19]): 11 µM |
| > 100000 nM | – | 47 nM (antagonist) | 13000 nM | – | – | – | – | – | – | > 500 nM | > 500 nM | > 500 nM | > 500 nM | 400 nM (antagonist) | O=C(O)/C=C/c1ccccc1Cc1ccc2ccccc2c1 | – | 30 mg/kg | 5.4 µM | – |
